The values below come from ChEMBL document CHEMBL1134388, “Nonpeptide cholecystokinin-2 receptor agonists” (J Med Chem, 2001).

In assay [1] the target is T1, Gastrin/cholecystokinin type B receptor (Mus musculus) (UniProt P56481).
T1 sequence (whole entry): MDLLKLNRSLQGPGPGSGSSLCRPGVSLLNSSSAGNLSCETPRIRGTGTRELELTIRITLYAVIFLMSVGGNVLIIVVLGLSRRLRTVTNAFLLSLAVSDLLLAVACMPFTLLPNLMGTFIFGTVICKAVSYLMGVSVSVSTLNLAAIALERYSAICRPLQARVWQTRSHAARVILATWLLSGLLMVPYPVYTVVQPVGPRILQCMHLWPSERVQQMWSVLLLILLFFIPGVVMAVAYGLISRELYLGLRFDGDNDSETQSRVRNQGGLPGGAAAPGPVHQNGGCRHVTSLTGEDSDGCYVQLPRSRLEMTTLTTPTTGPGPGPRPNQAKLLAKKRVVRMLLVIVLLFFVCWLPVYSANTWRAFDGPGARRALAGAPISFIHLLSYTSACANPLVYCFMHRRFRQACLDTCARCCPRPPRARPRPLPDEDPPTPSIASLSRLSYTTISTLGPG
In words: Antagonistic activity against CCK2 receptor in mouse cortex assay using [125 I]-BH-CCK-8S. The assay is classed as functional, tissue-based. In a few lines:
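Radioligand competition binding to CCK2 sites in mouse cerebral cortex homogenates against 20 pM [125I]BH-CCK-8S; pKB reported as mean ± SEM from at least three separate experiments.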

The target in assay [2] is T2, Gastrin/cholecystokinin type B receptor (Rattus norvegicus) (UniProt P30553).
T2 sequence (whole entry): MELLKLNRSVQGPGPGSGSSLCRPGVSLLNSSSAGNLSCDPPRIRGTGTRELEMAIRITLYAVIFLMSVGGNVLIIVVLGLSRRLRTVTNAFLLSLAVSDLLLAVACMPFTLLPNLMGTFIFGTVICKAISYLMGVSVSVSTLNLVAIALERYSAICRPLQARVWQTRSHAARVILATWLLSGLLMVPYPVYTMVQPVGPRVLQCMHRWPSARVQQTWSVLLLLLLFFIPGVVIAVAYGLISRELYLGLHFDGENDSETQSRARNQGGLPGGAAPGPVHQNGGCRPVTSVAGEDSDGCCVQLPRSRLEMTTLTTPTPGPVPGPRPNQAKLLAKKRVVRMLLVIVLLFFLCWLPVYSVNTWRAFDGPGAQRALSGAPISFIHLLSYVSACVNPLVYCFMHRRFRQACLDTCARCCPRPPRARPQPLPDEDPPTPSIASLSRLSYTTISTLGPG
In words: Antagonistic activity against CCK2 receptor in rat stomach. The format is functional, tissue-based.

The species entered for assay [3] is Mus musculus. In words: Effect on acid secretion was determined in isolated,lumen-perfused immature mouse stomach; Acid secretion. The format is functional. In outline: (§1)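 Isolated, lumen-perfused mouse stomach; compound applied alone and acid secretion observed, scored as present or absent. Tested as bis(N-methyl-D-glucamine) salts.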
The species entered for assay [4] is Mus musculus. The assay can be described thus: Effect on acid secretion was determined in isolated,lumen-perfused immature mouse stomach; No acid secretion. The assay is classed as functional. In outline:
as §1

The species named for assay [5] is Mus musculus. The assay can be described thus: Charecterization of agonist response of ligand in mouse stomach bioassay. The format is functional.
Assay [6] is filed under the species Mus musculus. The assay can be described thus: Charecterization of agonist response of ligand in mouse stomach bioassay measured as affinity of L-365260. The format is functional.

In general, pKB refers to −log10 of the KB, conventionally taken in molar units. A lower pKB goes with a large KB.

The source made the active and inactive calls. The rule behind the calls is not given here.

Regarding `Cn1ccc2cc(C(=O)N[C@@H](Cc3ccccc3)C(=O)Nc3cc(C(=O)O)cc(C(=O)O)c3)c(C(=O)NCC34CC5CC(CC(C5)C3)C4)cc21` (stereo in doubt; 4) [listing 1 of 2 here], the pKB worked out at 9.43 in assay [1] and 8.99 in assay [2]. Moreover, in the assay filed under Mus musculus [3], the Acid secretion result was “Active”.

As for `Cn1ccc2cc(C(=O)N[C@@H](Cc3ccccc3)C(=O)Nc3cc(C(=O)O)cc(C(=O)O)c3)c(C(=O)NCC34CC5CC(CC(C5)C3)C4)cc21` (stereo in doubt; 3) [listing 1 of 2 here], the pKB turned out to be 8.42 in assay [1] and 9.8 in assay [2]. For the same compound, in the assay listed under Mus musculus [3], the Acid secretion entry is “Active”.

Take `O=C(O)c1cc(NC(=O)[C@H](Cc2ccccc2)NC(=O)c2cc3[nH]ccc3cc2C(=O)NCC23CC4CC(CC(C4)C2)C3)cc(C(=O)O)c1`: the pKB in assay [1] worked out at 7.87; in assay [2] it was 9.26. Moreover, the Acid secretion result in the assay filed under Mus musculus [4] was “inactive”.

As for `CSCC[C@H](NC(=O)[C@H](Cc1c[nH]c2ccccc12)NC(=O)CCNC(=O)OC(C)(C)C)C(=O)N[C@@H](CC(=O)O)C(=O)N[C@@H](Cc1ccccc1)C(N)=O` [PENTAGASTRIN], the pA50 in the assay listed under Mus musculus [5] is given as 7.73. Moreover, the Kb in the assay listed under Mus musculus [6] (read-out: pA2 (converted)) was 9.77 nM.

On to `Cn1cnc2cc(C(=O)N[C@@H](Cc3ccccc3)C(=O)Nc3cc(C(=O)O)cc(C(=O)O)c3)c(C(=O)NCC34CC5CC(CC(C5)C3)C4)cc21`, for which the pKB in assay [1] amounted to 7.6; in assay [2], 8.95. Further, the Acid secretion entry in the assay filed under Mus musculus [3] is “Active”.

As to `CCCCn1ccc2cc(C(=O)NCC34CC5CC(CC(C5)C3)C4)c(C(=O)N[C@@H](Cc3ccccc3)C(=O)Nc3cc(C(=O)O)cc(C(=O)O)c3)cc21`, the pKB in assay [1] was found to be 7.52; in assay [2], 6.86. The Acid secretion entry in the assay filed under Mus musculus [3] was “Active”.

For `CCCCn1ccc2cc(C(=O)N[C@@H](Cc3ccccc3)C(=O)Nc3cc(C(=O)O)cc(C(=O)O)c3)c(C(=O)NCC34CC5CC(CC(C5)C3)C4)cc21`, the pKB in assay [1] worked out at 8.44; in assay [2] it was 7.35. For the same compound, the Acid secretion entry in the assay filed under Mus musculus [3] is “Active”.

For `CC(=O)n1ccc2cc(C(=O)N[C@@H](Cc3ccccc3)C(=O)Nc3cc(C(=O)O)cc(C(=O)O)c3)c(C(=O)NCC34CC5CC(CC(C5)C3)C4)cc21`, the negative logarithm of the KB (pKB) in assay [1] was found to be 8.74; in assay [2], 8.72.

On to `Cn1ccc2cc(C(=O)NCC34CC5CC(CC(C5)C3)C4)c(C(=O)N[C@@H](Cc3ccccc3)C(=O)Nc3cc(C(=O)O)cc(C(=O)O)c3)cc21`, for which the pKB is 8.36 in assay [1] and 8.57 in assay [2]. In the assay filed under Mus musculus [5], this compound showed a pA50 of 7.94. Besides, the Acid secretion result in the assay filed under Mus musculus [3] is “Active”.

As for `Cn1ccc2cc(C(=O)N[C@@H](Cc3ccccc3)C(=O)Nc3cc(C(=O)O)cc(C(=O)O)c3)c(C(=O)NCC34CC5CC(CC(C5)C3)C4)cc21` (stereo in doubt; 4) [listing 2 of 2 here], the pA50 in the assay listed under Mus musculus [5] was 8.69. The same compound returned a pKB in the assay listed under Mus musculus [6] of 7.02.

Take `Cn1ccc2cc(C(=O)N[C@@H](Cc3ccccc3)C(=O)Nc3cc(C(=O)O)cc(C(=O)O)c3)c(C(=O)NCC34CC5CC(CC(C5)C3)C4)cc21` (stereo in doubt; 3) [listing 2 of 2 here]: the pA50 in the assay listed under Mus musculus [5] came to 8.4. This compound also showed a pKB in the assay listed under Mus musculus [6] of 7.04.

Take `O=C(O)c1cc(NC(=O)[C@H](Cc2ccccc2)NC(=O)c2cc3cc[nH]c3cc2C(=O)NCC23CC4CC(CC(C4)C2)C3)cc(C(=O)O)c1`: the pKB in assay [1] amounted to 8.96; in assay [2], 9.9.
